PMC11929827 (Scientific Reports, 2025)
Entries after “also recorded” stand apart in the source; their conditions may differ. Values belong to the molecule of their own block, whether it stands above or below them.

How the values were obtained:
[1] = molecular target: α-Glucosidase (derived from Saccharomyces cerevisiae; EC3.2.1.20) (Saccharomyces cerevisiae, UniProt P53341); assay: In vitro α-glucosidase inhibitory study; assay type: biochemical
[2] = molecular target: T1, α-glucosidase (Saccharomyces cerevisiae, UniProt P53341); conditions: read-out: α-glucosidase IC50; Fig. 1; cited from earlier work
T1 sequence (P53341 whole entry): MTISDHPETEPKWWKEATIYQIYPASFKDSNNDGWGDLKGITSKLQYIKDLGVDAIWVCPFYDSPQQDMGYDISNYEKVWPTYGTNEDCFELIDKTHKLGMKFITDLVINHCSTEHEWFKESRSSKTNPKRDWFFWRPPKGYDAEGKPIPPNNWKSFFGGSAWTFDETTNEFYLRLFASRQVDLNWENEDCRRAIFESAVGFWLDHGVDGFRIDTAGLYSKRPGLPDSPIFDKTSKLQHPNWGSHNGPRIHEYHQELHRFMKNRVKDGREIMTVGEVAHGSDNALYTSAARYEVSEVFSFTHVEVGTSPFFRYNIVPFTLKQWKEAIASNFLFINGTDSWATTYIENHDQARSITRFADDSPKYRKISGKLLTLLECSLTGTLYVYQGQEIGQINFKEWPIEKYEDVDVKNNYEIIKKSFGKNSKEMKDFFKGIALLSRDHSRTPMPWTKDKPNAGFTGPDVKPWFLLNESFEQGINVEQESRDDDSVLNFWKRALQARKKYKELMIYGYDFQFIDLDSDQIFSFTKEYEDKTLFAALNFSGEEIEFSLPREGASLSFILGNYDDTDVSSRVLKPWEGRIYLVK

[3] = molecular target: T1, α-glucosidase; assay: Kinetic studies of α-glucosidase; assay type: biochemical
[4] = molecular target: T1, α-glucosidase; assay: Fluorescence spectroscopy measurements; assay type: binding; conditions: 0–500 nM, excitation 280 nm, phosphate buffer pH 6.8
How it was run: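 Fixed amount of yeast α-glucosidase in 3.0 ml with test compound at 0–500 nM, equilibrated 10 min. Steady-state emission spectra recorded 300–500 nm with excitation at 280 nm in a 1.0 cm quartz cell. Buffer-only spectra without enzyme subtracted as background.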

[5] = tested on: male Wistar rats; assay: In vivo hypoglycemic activity assay; set-up: species or system rat; conditions: for blood glucose effect (area under curve) vs negative control: sucrose 7.5 g/kg, one-way ANOVA
How it was run: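 Sucrose 7.5 g/kg was given 30 min later. Tail-vein glucose measured by glucometer at 0, 30, 45, 60 and 120 min. Area under curve compared by one-way ANOVA; mean ± SD.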

[6] = molecular target: T1, α-glucosidase; assay: Thermodynamic analysis of the binding of compound 8g to α-glucosidase
How it was run: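 Fluorescence intensity of yeast α-glucosidase at 340 nm followed over 298–338 K, with or without test compound (pH 6.8), under a two-state N↔U model. Denatured fraction, apparent K and ΔG° = −RT ln K were calculated, then fitted to the integrated Gibbs–Helmholtz equation (ΔCp 11.6 kJ/mol K). This gave Tm (half-denatured), ΔH°m and ΔS°m, with ΔH = TmΔS.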

[7] = cited from earlier work
[8] = tested on: normal cell lines; conditions: cited from earlier work
[9] = molecular target: T1, α-glucosidase; conditions: kinetic studies; cited from earlier work

Sequence of α-Glucosidase (derived from Saccharomyces cerevisiae; EC3.2.1.20) (P53341 whole entry): as above

Compound: O=C(NNC1OC(CO)C(O)C(O)C1O)c1cc(-c2ccccc2)on1 (stereo not drawn) [H, 5-phenyl-N’-(3,4,5-trihydroxy-6-(hydroxymethyl)tetrahydro-2H-pyran-2-yl)isoxazole-3-carbohydrazide]
IC50 [2]: 292 µM

Compound: O=C(NN=CC(O)C(O)C(O)C(O)CO)c1cc(-c2ccc(Cl)cc2)[nH]n1 (stereo not drawn) [Compound 8e, 5-(4-Chlorophenyl)-N’-(2,3,4,5,6-pentahydroxyhexylidene)−1H-pyrazole-3-carbohydrazide]
IC50 [1]: 1 µM

Compound: COc1ccc(-c2cc(C(=O)NN=CC(O)C(O)C(O)C(O)CO)n[nH]2)cc1 (stereo not drawn) [Compound 8l, 5-(4-Methoxyphenyl)-N’-(2,3,4,5,6-pentahydroxyhexylidene)−1H-pyrazole-3-carbohydrazide]
IC50 [1]: 2.3 µM

Compound: COc1ccc(/C=C/c2cc(O)cc(OC3OC(CO)C(O)C(O)C3O)c2)cc1O (stereo not drawn) [F, 2-(3-hydroxy-5-((E)−3-hydroxy-4-methoxystyryl)phenoxy)−6-(hydroxymethyl)tetrahydro-2H-pyran-3,4,5-triol]
bioavailability [7]: very low
toxic effects [7]: no toxic effects

Compound: COc1ccc(-c2cc(C(=O)NN=CC(O)C(O)C(O)C(O)CO)n[nH]2)cc1OC (stereo not drawn) [Compound 8m, 5-(3,4-Dimethoxyphenyl)-N’-(2,3,4,5,6-pentahydroxyhexylidene)−1H-pyrazole-3-carbohydrazide]
IC50 [1]: 438.6 ± 0.1 µM

Compound: O=C(NN=Cc1cn(-c2ccccc2)nc1-c1ccc([N+](=O)[O-])cc1)c1cc2ccccc2o1 [B, N’-((3-(4-nitrophenyl)−1-phenyl-1H-pyrazol-4-yl)methylene)benzofuran-2-carbohydrazide]
cytotoxicity to normal cell lines [8]: non-toxic

Compound: O=C(Cn1c(-c2ccc(Cl)cc2)nc2ccccc2c1=O)NN=Cc1cn(-c2ccccc2)nc1-c1ccc(Br)cc1 [E, N’-((3-(4-bromophenyl)−1-phenyl-1H-pyrazol-4-yl)methylene)−2-(2-(4-chlorophenyl)−4-oxoquinazolin-3(4H)-yl)acetohydrazide]
IC50 [2]: 60.5 µM
mechanism of α-glucosidase inhibition [9]: competitive mechanism

Compound: COc1cccc(-c2cc(C(=O)NN=CC(O)C(O)C(O)C(O)CO)n[nH]2)c1 (stereo not drawn) [Compound 8k, 5-(3-Methoxyphenyl)-N’-(2,3,4,5,6-pentahydroxyhexylidene)−1H-pyrazole-3-carbohydrazide]
IC50 [1]: 2.3 µM

Compound: O=C(NN=CC(O)C(O)C(O)C(O)CO)c1cc(-c2ccc([N+](=O)[O-])cc2)[nH]n1 (stereo not drawn) [Compound 8h, 5-(4-Nitrophenyl)-N’-(2,3,4,5,6-pentahydroxyhexylidene)−1H-pyrazole-3-carbohydrazide]
IC50 [1]: 80.5 ± 0.7 µM

Compound: O=C(NN=CC(O)C(O)C(O)C(O)CO)c1cc(-c2ccc(F)cc2)[nH]n1 (stereo not drawn) [Compound 8d, 5-(4-Fluorophenyl)-N’-(2,3,4,5,6-pentahydroxyhexylidene)−1H-pyrazole-3-carbohydrazide]
IC50 [1]: 60.6 ± 1 µM

Compound: Cc1ccc(-c2cc(C(=O)NN=CC(O)C(O)C(O)C(O)CO)n[nH]2)cc1 (stereo not drawn) [Compound 8j, N’-(2,3,4,5,6-Pentahydroxyhexylidene)−5-(p-tolyl)−1H-pyrazole-3-carbohydrazide]
IC50 [1]: 36.4 ± 0.2 µM

The remaining molecules from weak to strong by IC50 [1], led by results:

IC50 [1]: 53.9 ± 1.2 µM
Compound: O=C(NN=CC(O)C(O)C(O)C(O)CO)c1cc(-c2ccccc2F)[nH]n1 (stereo not drawn) [Compound 8b, 5-(2-Fluorophenyl)-N’-(2,3,4,5,6-pentahydroxyhexylidene)−1H-pyrazole-3-carbohydrazide]

IC50 [1]: 35.2 ± 0.5 µM
Compound: O=C(NN=CC(O)C(O)C(O)C(O)CO)c1cc(-c2ccc(Br)cc2)[nH]n1 (stereo not drawn) [Compound 8f, 5-(4-Bromophenyl)-N’-(2,3,4,5,6-pentahydroxyhexylidene)−1H-pyrazole-3-carbohydrazide]

IC50 [1]: 12.1 ± 0.5 µM
Compound: Cc1cccc(-c2cc(C(=O)NN=CC(O)C(O)C(O)C(O)CO)n[nH]2)c1 (stereo not drawn) [Compound 8i, N’-(2,3,4,5,6-Pentahydroxyhexylidene)−5-(m-tolyl)−1H-pyrazole-3-carbohydrazide]

IC50 [1]: 4.2 ± 0.1 µM
Compound: O=C(NN=CC(O)C(O)C(O)C(O)CO)c1cc(-c2ccccc2Cl)[nH]n1 (stereo not drawn) [Compound 8c, 5-(2-Chlorophenyl)-N’-(2,3,4,5,6-pentahydroxyhexylidene)−1H-pyrazole-3-carbohydrazide]

IC50 [1]: 1.2 µM
Compound: O=C(NN=CC(O)C(O)C(O)C(O)CO)c1cc(-c2ccccc2)[nH]n1 (stereo not drawn) [Compound 8a, N’-(2,3,4,5,6-Pentahydroxyhexylidene)−5-phenyl-1H-pyrazole-3-carbohydrazide]

Ki [3]: 0.46 µM
fluorescence intensity of α-glucosidase [4]: increased intensity
shift in the emission wavelength (λmax 340 nm) [4]: did not show significant shift
IC50 [1]: 0.5 µM
inhibition of α-glucosidase, times more potently than acarbose ([1]; relative to acarbose): 1500 times
Tm of α-glucosidase ([6]; 60 nM compound): 314 K
ΔSm° of α-glucosidase denaturation ([6]; 60 nM compound): 328.6 J mol^−1 K^−1
Tm of α-glucosidase ([6]; 250 nM compound): 309 K
ΔSm° of α-glucosidase denaturation ([6]; 250 nM compound): 466.9 J mol^−1 K^−1
Tm of α-glucosidase ([6]; 500 nM compound): 304 K
ΔHm° of α-glucosidase denaturation ([6]; 500 nM compound): 37.55 kcal/mol
ΔSm° of α-glucosidase denaturation ([6]; 500 nM compound): 516.4 J mol^−1 K^−1
Compound: O=C(NN=CC(O)C(O)C(O)C(O)CO)c1cc(-c2ccc(Cl)cc2Cl)[nH]n1 (stereo not drawn) [Compound 8g, 5-(2,4-Dichlorophenyl)-N’-(2,3,4,5,6-pentahydroxyhexylidene)−1H-pyrazole-3-carbohydrazide]
type of inhibition ([3]; Lineweaver-Burk plot: Km increased, Vmax unchanged): competitive manner; also recorded: competitive inhibitor
blood sugar levels in rats ([5]; doses comparable to acarbose): capable of lowering blood sugar levels; also recorded: effectively reduced
blood glucose effect (area under curve) vs negative control ([5]; rat, oral 2.5 mg/kg): did not significantly differ
blood glucose effect (area under curve) vs negative control ([5]; rat, oral 5 mg/kg, p-value < 0.05): significantly different
blood glucose effect (area under curve) vs negative control ([5]; rat, oral 10 mg/kg, p-value < 0.05): significantly different
effectiveness of 5 and 10 mg/kg doses vs each other and vs acarbose (5 mg/kg) ([5]; rat, oral, sucrose tolerance test): did not significantly differ
